Test results as given in ChEMBL document CHEMBL1124476, “1-(2-aminoethyl)-6-aryl-4H- [1,2,4]triazolo[4,3-a][1,4]benzodiazepines with diuretic and natriuretic activity” (J Med Chem, 1989).

Columns and labels:
[1] = Diuretic activity at 40 mg/kg (screening dose-90.1 umol/kg) in […] in a one stage experiment; T/C = urine vol of treated rats / urine vol of control rats; type: functional
Method in brief: (§1)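 40 mg/kg given by gavage in 25 mL/kg 0.9% saline with 0.5% (carboxymethyl)cellulose. Four rats per agent, two per metabolism cage; 20 controls; 5 h urine. T/C = treated/control urine volume. Stage-1 T/C of 1.66 or more leads to stage 2; product T/C1·T/C2 of 3.34 or more counts as active.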

[2] = system: Rattus norvegicus; assay: Mean excretion of sodium in conscious rats at a dose of 3.0 mg/kg given orally; type: ADME, organism-based; design: dose 3 mg/kg, route oral; details: in vivo, po
Method in brief: (§2)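 Male Sprague-Dawley rats, about 160 g, fasted 24 h and water withheld 1 1/2 h beforehand; food and water withheld during the test. Dosing by gavage with 25 mL/kg 0.9% saline containing 0.5% (carboxymethyl)cellulose, agent dissolved or suspended. Three cages of two rats each per dose, held in metabolism cages. Urine collected over 5 h. Volume given in mL, Na+ in mequiv. Significance versus control at P < 0.05.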

[3] = species: Rattus norvegicus; assay: […]; type: ADME, organism-based, Urine; design: dose 100 mg/kg, route oral; details: in vivo, po, 100 mg/kg; method in brief: as §2
[4] = system: Rattus norvegicus; assay: Mean excretion of sodium in conscious rats at a dose of 100 mg/kg given orally; type: ADME, organism-based; design: dose 100 mg/kg, route oral; details: in vivo, po; method in brief: as §2
[5] = (§3) Mean excretion of Cl- in conscious rats at a dose of 0.3 mg/kg given orally; type: functional, Urine; details: route oral
Method in brief: (§4)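 Dose-response test in male Sprague-Dawley rats of about 160 g, fasted 24 h, with water withheld 1½ h before and during the test. Each rat got a single gavage of 25 mL/kg 0.9% saline with 0.5% carboxymethylcellulose carrying the agent (0.3–100 mg/kg range). Rats were housed two per metabolism cage, and urine was collected for 5 h. Mean urine volume (mL) was compared with controls (P < 0.05).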

[6] = species: Rattus norvegicus; assay: […]; type: ADME, organism-based, Urine; design: dose 10 mg/kg, route oral; details: in vivo, po, 10 mg/kg; method in brief: as §2
[7] = system: Rattus norvegicus; assay: Mean excretion of […] in conscious rats at a dose of 1.0 mg/kg given orally; type: ADME, organism-based; design: dose 1 mg/kg, route oral; details: in vivo, po; method in brief: as §2
[8] = system: Rattus norvegicus; assay: Mean excretion of potassium in conscious rats at a dose of 3.0 mg/kg given orally; type: ADME, organism-based; design: dose 3 mg/kg, route oral; details: in vivo, po
Method in brief: (§5)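 Secondary dose-response in male Sprague-Dawley rats (~160 g), fasted and hydrated as in the primary screen. Oral gavage at 0.3-100 mg/kg in 25 mL/kg saline/0.5% CMC, three cages of two rats per dose. Urine collected 5 h; Na, K, Cl, HCO3 measured. Values are mean excretion (mequiv), compared with controls at P < 0.05.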

[9] = system: Rattus norvegicus; assay: Mean excretion of potassium in conscious rats at a dose of 100 mg/kg given orally; type: ADME, organism-based; design: dose 100 mg/kg, route oral; details: in vivo, po; method in brief: as §5
[10] = Mean excretion of Cl- in conscious rats at a dose of 1.0 mg/kg given orally; type: functional, Urine; details: route oral; method in brief: as §4
[11] = system: Rattus norvegicus; assay: Mean excretion of sodium in conscious rats at a dose of 30 mg/kg given orally; type: ADME, organism-based; design: dose 30 mg/kg, route oral; details: in vivo, po; method in brief: as §2
[12] = system: Rattus norvegicus; assay: Mean excretion of potassium in conscious rats at a dose of 30 mg/kg given orally; type: ADME, organism-based; design: dose 30 mg/kg, route oral; details: in vivo, po; method in brief: as §5
[13] = system: Rattus norvegicus; assay: Mean excretion of sodium in conscious rats at a dose of 0.3 mg/kg given orally; type: ADME, organism-based; design: dose 0.3 mg/kg, route oral; details: in vivo, po; method in brief: as §2
[14] = system: Rattus norvegicus; assay: Mean excretion of potassium in conscious rats at a dose of 0.3 mg/kg given orally; type: ADME, organism-based; design: dose 0.3 mg/kg, route oral; details: in vivo, po; method in brief: as §5
[15] = system: Rattus norvegicus; assay: Mean excretion of sodium in conscious rats at a dose of 10 mg/kg given orally; type: ADME, organism-based; design: dose 10 mg/kg, route oral; details: in vivo, po; method in brief: as §2
[16] = system: Rattus norvegicus; assay: Mean excretion of potassium in conscious rats at a dose of 10 mg/kg given orally; type: ADME, organism-based; design: dose 10 mg/kg, route oral; details: in vivo, po; method in brief: as §5
[17] = species: Rattus norvegicus; assay: […]; type: ADME, organism-based, Urine; design: dose 30 mg/kg, route oral; details: in vivo, po, 30 mg/kg; method in brief: as §2
[18] = system: Rattus norvegicus; assay: Mean excretion of potassium in conscious rats at a dose of 1.0 mg/kg given orally; type: ADME, organism-based; design: dose 1 mg/kg, route oral; details: in vivo, po; method in brief: as §5
[19] = species: Rattus norvegicus; assay: […]; type: ADME, organism-based, Urine; design: dose 3 mg/kg, route oral; details: in vivo, po, 3 mg/kg; method in brief: as §2
[20] = system: Rattus norvegicus; assay: Mean excretion of chloride in conscious rats at a dose of 1.0 mg/kg given orally; type: ADME, organism-based; design: dose 1 mg/kg, route oral; details: in vivo, po; method in brief: as §5
[21] = system: Rattus norvegicus; assay: Mean excretion of chloride in conscious rats at a dose of 3.0 mg/kg given orally; type: ADME, organism-based; design: dose 3 mg/kg, route oral; details: in vivo, po; method in brief: as §5
[22] = system: Rattus norvegicus; assay: Mean excretion of chloride in conscious rats at a dose of 100 mg/kg given orally; type: ADME, organism-based; design: dose 100 mg/kg, route oral; details: in vivo, po; method in brief: as §5
[23] = system: Rattus norvegicus; assay: Mean excretion of chloride in conscious rats at a dose of 30 mg/kg given orally; type: ADME, organism-based; design: dose 30 mg/kg, route oral; details: in vivo, po; method in brief: as §5
[24] = system: Rattus norvegicus; assay: as §3; type: ADME, organism-based, Urine; design: dose 0.3 mg/kg, route oral; details: in vivo, po; method in brief: as §4
[25] = system: Rattus norvegicus; assay: Mean excretion of chloride in conscious rats at a dose of 10 mg/kg given orally; type: ADME, organism-based; design: dose 10 mg/kg, route oral; details: in vivo, po; method in brief: as §5
[26] = Diuretic activity at 40 mg/kg (screening dose-84 umol/kg) in male […] in a two stage experiment; T/C1.2 = urine vol of treated rats / urine vol of control rats; type: functional; method in brief: as §1
[27] = Diuretic activity at 40 mg/kg (screening dose-84 umol/kg) in male […] in a one stage experiment; T/C = urine vol of treated rats / urine vol of control rats; type: functional; method in brief: as §1
[28] = Diuretic activity at 40 mg/kg (screening dose-90.5 umol/kg) in […] in a one stage experiment; T/C = urine vol of treated rats / urine vol of control rats; type: functional; method in brief: as §1

Clc1ccc2c(c1)C(c1ccccc1)=NCc1nnc(C(CN3CCCC3)c3ccccc3)n1-2 (stereo not drawn)
T/C 1 [1]: 1.33

NS(=O)(=O)c1cc(C(=O)O)c(NCc2ccco2)cc1Cl [FUROSEMIDE]
Mean excretion of Na+ [2]: 0.86 m equiv | Mean urine volume [3]: 27.8 mL | Mean excretion of Na+ [4]: 3.52 m equiv | Mean urine volume [5]: 4.45 mL | Mean urine volume [6]: 8.48 mL | Mean excretion of Na+ [7]: 0.83 m equiv | Mean excretion of K+ [8]: 0.27 m equiv | Mean excretion of K+ [9]: 0.67 m equiv | Mean urine volume [10]: 4.7 mL | Mean excretion of Na+ [11]: 2.37 m equiv | Mean excretion of K+ [12]: 0.46 m equiv | Mean excretion of Na+ [13]: 0.82 m equiv | Mean excretion of K+ [14]: 0.22 m equiv | Mean excretion of Na+ [15]: 1.13 m equiv | Mean excretion of K+ [16]: 0.34 m equiv | Mean urine volume [17]: 18.3 mL | Mean excretion of K+ [18]: 0.21 m equiv | Mean urine volume [19]: 5.23 mL

NS(=O)(=O)c1cc2c(cc1Cl)NCNS2(=O)=O [HYDROCHLOROTHIAZIDE]
Mean excretion of Na+ [2]: 1.66 m equiv | Mean urine volume [3]: 10.61 mL | Mean excretion of Na+ [4]: 1.9 m equiv | Mean urine volume [5]: 7.18 mL | Mean urine volume [6]: 9.24 mL | Mean excretion of Na+ [7]: 1.59 m equiv | Mean excretion of K+ [8]: 0.34 m equiv | Mean excretion of Cl- [20]: 1.77 m equiv | Mean excretion of Cl- [21]: 1.78 m equiv | Mean excretion of Cl- [22]: 2.09 m equiv | Mean excretion of Cl- [23]: 2.03 m equiv | Mean excretion of K+ [9]: 0.36 m equiv | Mean urine volume [10]: 8.87 mL | Mean excretion of Cl- [24]: 1.42 m equiv | Mean excretion of Na+ [11]: 1.86 m equiv | Mean excretion of K+ [12]: 0.3 m equiv | Mean excretion of Na+ [13]: 1.32 m equiv | Mean excretion of Cl- [25]: 1.91 m equiv | Mean excretion of K+ [14]: 0.26 m equiv | Mean excretion of Na+ [15]: 1.86 m equiv | Mean excretion of K+ [16]: 0.31 m equiv | Mean urine volume [17]: 10.03 mL | Mean excretion of K+ [18]: 0.32 m equiv | Mean urine volume [19]: 8.48 mL

CN(C)CC(c1ccccc1)c1nnc2n1-c1ccc(Cl)cc1C(c1ccccc1Cl)=NC2 (stereo not drawn)
T/C 1.2 [26]: 2.66 | T/C 1 [27]: 1.87

CN(C)CC(c1ccccc1)c1nnc2n1-c1ccccc1C(c1ccccc1Cl)=NC2 (stereo not drawn)
T/C 1 [28]: 1.62

CN(C)CC(c1cccc(Cl)c1)c1nnc2n1-c1ccc(Cl)cc1C(c1ccccc1)=NC2 (stereo not drawn)
T/C 1.2 [26]: 3.2 | T/C 1 [27]: 1.86
